ChEMBL document CHEMBL4145448, “Broad activity of diphenyleneiodonium analogues against Mycobacterium tuberculosis, malaria parasites and bacterial pathogens” (Eur J Med Chem, 2018)

Columns and labels:
[1] = Selectivity index, ratio of CC50 for human HepG2 cells in presence of 1% FBS to MIC for Acinetobacter baumannii ATCC 19606; format: toxicity; settings: read-out: Selectivity Index
[2] = Selectivity index, ratio of CC50 for human HepG2 cells in presence of 1% FBS to MIC for Klebsiella pneumoniae isolate 224-11-C; format: toxicity; settings: read-out: Selectivity Index
[3] = Selectivity index, ratio of CC50 for human HepG2 cells in presence of 1% FBS to MIC for vancomycin-intermediate Staphylococcus aureus ATCC 700698; format: toxicity; settings: read-out: Selectivity Index
Procedure, shortened: (§1)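 Selectivity index is CC50 (1% FBS) divided by MIC. […] They then got compound at 300 to 0.14 µM (3-fold steps) for 24 h at 37 °C, 5% CO2. Resazurin (10 µM, 2 h) was read at ex/em 560/590 in duplicate wells. For MIC, CLSI broth microdilution was run in CaMHB with ~10^6 cfu/mL inoculum and 0–128 µM compound.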

Klebsiella pneumoniae [4] = assay: Antibacterial activity against Klebsiella pneumoniae isolate 248-33-D after 18 hrs by broth microdilution method; format: functional
Procedure, shortened: (§2)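 Broth microdilution per CLSI in cation-adjusted Mueller-Hinton broth. 100 µL inoculum (~10^6 cfu/mL in CaMHB) mixed with 100 µL CaMHB containing compound, 0 to 128 µM. Incubated 18 h at 37 °C. MIC taken as the lowest concentration with no visible growth. Polymyxin B served as positive control. Isolates were stored at -80 °C in tryptone soy broth with 20% glycerol.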

Escherichia coli [5] = assay: Antibacterial activity against Escherichia coli N2381 after 18 hrs by broth microdilution method; format: functional; settings: N2381, 18 h; procedure, shortened: as §2
Acinetobacter baumannii [6] = assay: Antibacterial activity against Acinetobacter baumannii ATCC 19606 col10 after 18 hrs by broth microdilution method; format: functional; settings: ATCC 19606 = CIP 70.34 = JCM 6841 col10, 18 h; procedure, shortened: as §2
[7] = Selectivity index, ratio of CC50 for human HepG2 cells in presence of 1% FBS to MIC for Klebsiella pneumoniae isolate 248-33-D; format: toxicity; settings: read-out: Selectivity Index
Staphylococcus aureus [8] = assay: Antibacterial activity against vancomycin-resistant Staphylococcus aureus ATCC 700699 after 18 hrs by broth microdilution method; format: functional; settings: ATCC 700699, 18 h; procedure, shortened: as §2
Klebsiella pneumoniae [9] = assay: Antibacterial activity against Klebsiella pneumoniae isolate M320445 after 18 hrs by broth microdilution method; format: functional; settings: isolate M320445, 18 h; procedure, shortened: as §2
Pseudomonas aeruginosa [10] = assay: Antibacterial activity against Pseudomonas aeruginosa isolate 18878B klon 1 after 18 hrs by broth microdilution method; format: functional; settings: isolate 18878B klon 1, 18 h; procedure, shortened: as §2
[11] = Selectivity index, ratio of CC50 for human HepG2 cells in presence of 1% FBS to MIC for Pseudomonas aeruginosa isolate 19147nm; format: toxicity; settings: read-out: Selectivity Index; procedure, shortened: as §1
Escherichia coli [12] = assay: Antibacterial activity against Escherichia coli N4149 after 18 hrs by broth microdilution method; format: functional; settings: N4149, 18 h; procedure, shortened: as §2
[13] = Selectivity index, ratio of CC50 for human HepG2 cells in presence of 1% FBS to MIC for Escherichia coli N11281; format: toxicity; settings: read-out: Selectivity Index
Klebsiella pneumoniae [14] = assay: Antibacterial activity against Klebsiella pneumoniae isolate 1 after 18 hrs by broth microdilution method; format: functional; settings: isolate 1, 18 h; procedure, shortened: as §2
[15] = Selectivity index, ratio of CC50 for human HepG2 cells in presence of 1% FBS to MIC for Acinetobacter baumannii ATCC 19606 col10; format: toxicity; settings: read-out: Selectivity Index
[16] = Cytotoxicity against human HepG2 cells after 24 hrs in presence of 1% FBS by resazurin dye based assay; format: cell-based
Procedure, shortened: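 HepG2 cells seeded at 4000/well in DMEM with 1% FBS and allowed to attach for 24 h at 37 °C, 5% CO2. Compounds added from 300 to 0.14 µM in 3-fold steps and incubated 24 h. 10 µM resazurin added for 2 h, fluorescence read at ex/em 560/590. Percent viability computed relative to untreated and negative controls, duplicate wells.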

[17] = system: Mycobacterium tuberculosis; assay: Antimycobacterial activity against Mycobacterium tuberculosis H37Rv ATCC 25618 after 7 days by resazurin dye based assay; format: functional; settings: H37Rv ATCC 25618, 168 h
Procedure, shortened: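 H37Rv grown at 37 °C in 7H9 with 10% ADC, 0.5% glycerol and 0.02% tyloxapol. Compounds serially diluted in water, 0 to 10 µM, in triplicate. Culture adjusted to OD600 0.001 and incubated 7 days at 37 °C. Resazurin (0.05% w/v) added for 4-24 h and fluorescence read at 590 nm. MIC is the lowest concentration giving complete growth inhibition versus untreated. Rifampicin served as control.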

Staphylococcus aureus [18] = assay: Antibacterial activity against vancomycin-intermediate Staphylococcus aureus ATCC 700698 after 18 hrs by broth microdilution method; format: functional; settings: ATCC 700698, 18 h; procedure, shortened: as §2
Enterococcus faecium = assay: Antibacterial activity against vancomycin-resistant Enterococcus faecium ATCC 700221 after 18 hrs by broth microdilution method; format: functional; settings: ATCC 700221, 18 h; procedure, shortened: as §2
Pseudomonas aeruginosa [19] = assay: Antibacterial activity against Pseudomonas aeruginosa isolate 19147nm after 18 hrs by broth microdilution method; format: functional; procedure, shortened: as §2
[20] = Selectivity index, ratio of CC50 for human HepG2 cells in presence of 1% FBS to MIC for Pseudomonas aeruginosa ATCC 27853; format: toxicity; settings: read-out: Selectivity Index; procedure, shortened: as §1
Pseudomonas aeruginosa [21] = assay: Antibacterial activity against Pseudomonas aeruginosa QLD PSA 1 after 18 hrs by broth microdilution method; format: functional; settings: QLD PSA 1, 18 h; procedure, shortened: as §2
Escherichia coli [22] = assay: Antibacterial activity against Escherichia coli N11281 after 18 hrs by broth microdilution method; format: functional; settings: N11281, 18 h; procedure, shortened: as §2
Acinetobacter baumannii [23] = assay: Antibacterial activity against Acinetobacter baumannii ATCC 17978 after 18 hrs by broth microdilution method; format: functional; settings: ATCC 17978, 18 h; procedure, shortened: as §2
Klebsiella pneumoniae [24] = assay: Antibacterial activity against Klebsiella pneumoniae isolate 224-11-C after 18 hrs by broth microdilution method; format: functional; procedure, shortened: as §2
[25] = Selectivity index, ratio of CC50 for human HepG2 cells in presence of 1% FBS to IC50 for CQ-sensitive GFP-fused Plasmodium falciparum D10; format: toxicity; settings: read-out: Ratio IC50
[26] = Selectivity index, ratio of CC50 for human HepG2 cells in presence of 1% FBS to MIC for Pseudomonas aeruginosa isolate 18878B klon 1; format: toxicity; settings: read-out: Selectivity Index; procedure, shortened: as §1
[27] = Selectivity index, ratio of CC50 for human HepG2 cells in presence of 1% FBS to MIC for Klebsiella pneumoniae isolate 1; format: toxicity; settings: read-out: Selectivity Index
[28] = Selectivity index, ratio of CC50 for human HepG2 cells in presence of 1% FBS to MIC for Escherichia coli N4149; format: toxicity; settings: read-out: Selectivity Index
Plasmodium falciparum = assay: Growth inhibition of CQ-sensitive GFP-fused Plasmodium falciparum D10 after 90 hrs by ethidium bromide staining based flow cytometry; format: functional, organism-based; settings: D10, 90 h
Procedure, shortened: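 Parasites cultured in human O+ erythrocytes in RPMI-HEPES pH 7.4 with hypoxanthine, NaHCO3, gentamicin and 0.5% Albumax II under 1% O2/4% CO2 at 37 °C. Synchronised to rings with heparin plus sorbitol. Set up at 1% parasitaemia and 1% haematocrit with 10x compound added. Cultured 90 h to next-cycle trophozoites. Stained with 10 µg/mL ethidium bromide for 1 h, washed, parasitaemia counted by flow cytometry with GFP gating.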

[29] = Selectivity index, ratio of CC50 for human HepG2 cells in presence of 1% FBS to MIC for Pseudomonas aeruginosa isolate 912; format: toxicity; settings: read-out: Selectivity Index; procedure, shortened: as §1

Compound	selectivity ratio [1]	selectivity ratio [2]	selectivity ratio [3]	MIC (Klebsiella pneumoniae [4])	MIC (Escherichia coli [5])	MIC (Acinetobacter baumannii [6])	selectivity ratio [7]	MIC (Staphylococcus aureus [8])	MIC (Klebsiella pneumoniae [9])	MIC (Pseudomonas aeruginosa [10])	selectivity ratio [11]	MIC (Escherichia coli [12])	selectivity ratio [13]	MIC (Klebsiella pneumoniae [14])	selectivity ratio [15]	CC50 at 24 h [16]	MIC [17]	MIC (Staphylococcus aureus [18])	MIC (Enterococcus faecium)	MIC (Pseudomonas aeruginosa [19])	further results
Clc1cccc2c1-c1ccccc1[I+]2	< 2.4	0.08	0.29	8.6 µM	0.54 µM	< 0.27 µM	0.08	1.1 µM	8.6 µM	< 0.27 µM	< 2.4	0.54 µM	0.31	8.6 µM	< 2.4	660 nM	0.28 µM	2.3 µM	< 0.27 µM	< 0.27 µM	selectivity ratio [20]: < 2.4; MIC (Pseudomonas aeruginosa [21]): 0.54 µM; MIC (Escherichia coli [22]): 2.2 µM; MIC (Acinetobacter baumannii [23]): < 0.27 µM; MIC (Klebsiella pneumoniae [24]): 8.6 µM; selectivity ratio [25]: 13; selectivity ratio [26]: < 2.4; selectivity ratio [27]: 0.08; selectivity ratio [28]: 1.2; IC50 (Plasmodium falciparum): 50 nM; selectivity ratio [29]: < 2.4
c1ccc2c(c1)[I+]c1ccccc1-2	3.1	0.78	1.6	37 µM	37 µM	4.7 µM	0.78	19 µM	37 µM	4.7 µM	13	37 µM	0.78	75 µM	6.3	29200 nM	0.3 µM	19 µM	4.7 µM	2.3 µM	selectivity ratio [20]: 0.39; MIC (Pseudomonas aeruginosa [21]): 9.3 µM; MIC (Escherichia coli [22]): 37 µM; MIC (Acinetobacter baumannii [23]): 2.3 µM; MIC (Klebsiella pneumoniae [24]): 75 µM; selectivity ratio [25]: 221; selectivity ratio [26]: 6.3; selectivity ratio [27]: 0.78; selectivity ratio [28]: 0.78; IC50 (Plasmodium falciparum): 130 nM; selectivity ratio [29]: 6.3
COc1cccc2c1-c1ccccc1[I+]2	1.1	> 0.55	1.1	> 70 µM	70 µM	17 µM	> 0.55	35 µM	70 µM	70 µM	0.55	> 70 µM	> 0.55	> 70 µM	2.2	38300 nM	4.4 µM	35 µM	8.7 µM	70 µM	selectivity ratio [20]: > 0.55; MIC (Pseudomonas aeruginosa [21]): > 70 µM; MIC (Escherichia coli [22]): > 70 µM; MIC (Acinetobacter baumannii [23]): 35 µM; MIC (Klebsiella pneumoniae [24]): > 70 µM; selectivity ratio [25]: 225; selectivity ratio [26]: 0.55; selectivity ratio [27]: > 0.55; selectivity ratio [28]: > 0.55; IC50 (Plasmodium falciparum): 170 nM; selectivity ratio [29]: 0.55
Fc1cccc2c1-c1ccccc1[I+]2	8.2	0.51	2.1	9 µM	1.1 µM	0.56 µM	0.51	2.2 µM	9 µM	< 0.28 µM	< 16	1.1 µM	1	9 µM	8.2	4600 nM	0.29 µM	2.2 µM	0.56 µM	< 0.28 µM	selectivity ratio [20]: 2.1; MIC (Pseudomonas aeruginosa [21]): 4.5 µM; MIC (Escherichia coli [22]): 4.5 µM; MIC (Acinetobacter baumannii [23]): 0.56 µM; MIC (Klebsiella pneumoniae [24]): 9 µM; selectivity ratio [25]: 96; selectivity ratio [26]: < 16; selectivity ratio [27]: 0.51; selectivity ratio [28]: 4.2; IC50 (Plasmodium falciparum): 50 nM; selectivity ratio [29]: 1
